Reference: ChEMBL document CHEMBL4428067, “Drug Discovery against Psoriasis: Identification of a New Potent FMS-like Tyrosine Kinase 3 (FLT3) Inhibitor, 1-(4-((1H-Pyrazolo[3,4-d]pyrimidin-4-yl)oxy)-3-fluorophenyl)-3-(5-(tert-butyl)isoxazol-3-yl)urea, That Showed Potent Activity in a Psoriatic Animal Model” (J Med Chem, 2016)
Calls of active or inactive are those of the source. No cut-off for these calls is given here.

Key:
Mus musculus [1] = organism: Mus musculus; test: Antipsoriatic activity in K14-VEGF transgenic mouse model of psoriasis assessed as upper left quadrant DC cells expressing FLT3 and CD11c in psoriatic plaque lesion at 0.05% applied tropically over lesion for continuous 29 days by flow cytometric analysis (reference value: 9.62%); assay type: functional
Mus musculus [2] = organism: Mus musculus; test: Downregulation of IL17 expression in K14-VEGF transgenic mouse model of psoriasis at 0.05% applied tropically over lesion for 29 days by ELISA; assay type: functional, organism-based
Summary of the method: (§1)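 K14-VEGF mice were treated for 29 days with 0.05% cream or vehicle, n=3 each. At termination, blood was held at 4 °C for 12 h and then centrifuged. Plasma IFN-γ and IL-17 were measured by ELISA, mean ± SD.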

[3] = target: T1, Receptor-type tyrosine-protein kinase FLT3 (Mus musculus) (UniProt Q00342); test: (§2) Inhibition of FLT3 in Balb/c mouse BMDCs assessed as suppression of FLT3L-induced pDC formation measured as upper right quadrant cells level treated on day 9 post 9 days of FLT3L-stimulation measured after 24 hrs by CD11c PerCP and CD45R/B220 FITC staining based flow cytometric analysis (reference value: 14.9%); set-up: scale not given: the % may be the effect or the level left
T1 sequence (whole entry): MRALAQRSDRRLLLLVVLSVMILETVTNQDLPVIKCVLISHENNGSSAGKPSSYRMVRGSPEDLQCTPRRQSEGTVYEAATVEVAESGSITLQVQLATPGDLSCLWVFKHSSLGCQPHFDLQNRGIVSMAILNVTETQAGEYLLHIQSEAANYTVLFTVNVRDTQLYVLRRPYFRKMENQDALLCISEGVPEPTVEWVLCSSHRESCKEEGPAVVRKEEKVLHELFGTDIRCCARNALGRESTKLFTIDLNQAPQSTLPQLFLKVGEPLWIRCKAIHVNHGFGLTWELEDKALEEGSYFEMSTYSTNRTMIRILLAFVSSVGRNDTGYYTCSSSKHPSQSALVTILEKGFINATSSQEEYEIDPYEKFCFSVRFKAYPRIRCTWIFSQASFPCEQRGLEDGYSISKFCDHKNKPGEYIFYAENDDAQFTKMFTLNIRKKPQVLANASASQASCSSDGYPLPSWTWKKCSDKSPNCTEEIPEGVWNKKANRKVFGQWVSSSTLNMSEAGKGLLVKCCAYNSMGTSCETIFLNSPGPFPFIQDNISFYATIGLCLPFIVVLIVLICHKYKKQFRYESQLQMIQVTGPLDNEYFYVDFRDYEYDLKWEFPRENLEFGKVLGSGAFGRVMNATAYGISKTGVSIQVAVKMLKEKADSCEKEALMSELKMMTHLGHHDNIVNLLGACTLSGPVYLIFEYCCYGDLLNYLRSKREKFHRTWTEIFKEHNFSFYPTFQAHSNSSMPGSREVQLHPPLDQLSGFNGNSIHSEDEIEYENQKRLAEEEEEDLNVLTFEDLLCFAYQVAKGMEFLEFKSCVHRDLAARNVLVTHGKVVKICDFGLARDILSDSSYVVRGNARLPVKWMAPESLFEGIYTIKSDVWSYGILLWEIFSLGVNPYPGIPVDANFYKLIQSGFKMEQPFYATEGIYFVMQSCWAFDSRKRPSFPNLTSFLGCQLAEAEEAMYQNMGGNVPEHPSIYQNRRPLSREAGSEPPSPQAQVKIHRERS
Summary of the method: (§3)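 BALB/c bone marrow cells were cultured at 1×10^6/ml with FLT3L in supplemented RPMI-1640 for 9 days. Compound in DMSO or 0.1% DMSO was added on day 9 for 24 h. Cells were stained for 30 min with CD11c PerCP plus B220 FITC (pDC: CD11c+ B220+) or MHC II FITC (mDC: CD11c+ MHC II+), then analysed by flow cytometry. Three independent experiments.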

Mus musculus [4] = organism: Mus musculus; test: Antipsoriatic activity in K14-VEGF transgenic mouse model of psoriasis assessed as decrease in VEGF expression in psoriatic lesion at 0.05% applied tropically over lesion for continuous 29 days by immunohistochemical analysis relative to vehicle control; assay type: functional; set-up: scale not given: the % may be the effect or the level left
Summary of the method: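 K14-VEGF mice were treated topically with 0.05% cream or vehicle for 29 days, n=3 per group. Ear skin was paraffin-embedded, cut into 4-µm sections and immunostained. Staining was quantified in 5 random fields, reported as mean ± SD.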

[5] = target: T1, Receptor-type tyrosine-protein kinase FLT3 (Mus musculus); test: as §2, with “mDC” for “pDC”, “lower” for “upper”, “I-A/I-E (MHC class II)” for “CD45R/B220”, “3.49%)” for “14.9%)”; set-up: scale not given: the % may be the effect or the level left; summary of the method: as §3
BMDC [6] = test: Decrease in IFN-gamma level in Balb/c mouse BMDCs at 10 nM treated on day 9 post 9 days of FLT3L-stimulation measured after 12 hrs by ELISA; assay type: functional, cell-based
Summary of the method: (§4)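 BALB/c bone marrow cells were plated at 1×10^6/ml in RPMI-1640 with 10% FCS, 10^-4 M 2-ME, pyruvate, antibiotics and FLT3L for 9 days. On day 9, compound in DMSO or 0.1% DMSO was added. After 12 h, supernatant IFN-γ and IL-23 were measured by ELISA. Three independent experiments.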

Mus musculus [7] = organism: Mus musculus; test: Downregulation of IFN-gamma expression in K14-VEGF transgenic mouse model of psoriasis at 0.05% applied tropically over lesion for 29 days by ELISA; assay type: functional, organism-based; summary of the method: as §1
[8] = target: T1, Receptor-type tyrosine-protein kinase FLT3 (Mus musculus); test: as §2, with “lower left” for “upper right”, “36.5%)” for “14.9%)”; set-up: scale not given: the % may be the effect or the level left; summary of the method: as §3
Mus musculus [9] = organism: Mus musculus; test: Antipsoriatic activity in K14-VEGF transgenic mouse model of psoriasis assessed as lower left quadrant FLT3+/CD11c+/B220+ pDC cells in psoriatic plaque lesion at 0.05% applied tropically over lesion for continuous 29 days by flow cytometric analysis (reference value: 4.97%); assay type: functional
BMDC [10] = test: Decrease in IL23 level in Balb/c mouse BMDCs at 10 nM treated on day 9 post 9 days of FLT3L-stimulation measured after 12 hrs by ELISA; assay type: functional, cell-based; summary of the method: as §4
Mus musculus [11] = organism: Mus musculus; test: Antipsoriatic activity in K14-VEGF transgenic mouse model of psoriasis assessed as reduction in epidermal thickness at 0.05% applied tropically over lesion for continuous 29 days by H and E staining method relative to vehicle control; assay type: functional, organism-based
Summary of the method: (§5)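 Homozygous K14-VEGF mice, 3–4 months old, with moderate to serious psoriasis; n=3 per group. Cream with 0.05% compound or vehicle cream smeared on lesions. Head and neck tissue sections taken after 29 days of treatment and HE-stained. Baker pathological score from 5 random fields, given as mean and SD. Epidermal thickness from 8 random fields, given as mean ± SEM.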

Mus musculus [12] = organism: Mus musculus; test: Antipsoriatic activity in K14-VEGF transgenic mouse model of psoriasis assessed as upper left quadrant FLT3+/CD11c+/B220+ pDC cells in psoriatic plaque lesion at 0.05% applied tropically over lesion for continuous 29 days by flow cytometric analysis (reference value: 36.1%); assay type: functional
Mus musculus [13] = organism: Mus musculus; test: Antipsoriatic activity in K14-VEGF transgenic mouse model of psoriasis assessed alleviation in lack of granular layer at 0.05% applied tropically over lesion for continuous 29 days by H and E staining method relative to vehicle control; assay type: functional, organism-based; summary of the method: as §5
[14] = target: T1, Receptor-type tyrosine-protein kinase FLT3 (Mus musculus); test: as §2, with “mDC” for “pDC”, “left” for “right”, “I-A/I-E (MHC class II)” for “CD45R/B220”, “31.8%)” for “14.9%)”; set-up: scale not given: the % may be the effect or the level left; summary of the method: as §3

- Activity [3]: 7.84%
- Activity [5]: 5.15%
- Activity [8]: 47.2%
- Activity [14]: 23.5%
SMILES: CC(C)(C)c1cc(NC(=O)Nc2ccc(Oc3ncnc4[nH]ncc34)c(F)c2)no1
- Activity (Mus musculus [1]): 3.22%
- Activity (Mus musculus [2]): Active
- Activity (Mus musculus [4]): 90%
- inhibition (BMDC [6]): Active
- Activity (Mus musculus [7]): Active
- Activity (Mus musculus [9]): 11%
- inhibition (BMDC [10]): Active
- Activity (Mus musculus [11]): Active
- Activity (Mus musculus [12]): 9.6%
- Activity (Mus musculus [13]): Active
